Measurements of several laboratories.
CDK4 with cyclin D3: Cyclin-dependent kinase 4, with cyclin D3 (CDK4, Homo sapiens, UniProt P11802)
CDK4: Cyclin-dependent kinase 4 (CDK4, Homo sapiens, UniProt P11802)
CDK4 with cyclin D1: Cyclin-dependent kinase 4, with cyclin D1 (CDK4, Homo sapiens, UniProt P11802)

SMILES	target	observed	technique	tested at	remaining binding [%]
O=C(NCC1CCOCC1)c1n[nH]cc1NC(=O)c1c(F)cccc1F	CDK4 with cyclin D3	binding	competition with immobilised ligand	1 µM	20
O=C1CCc2cc(Nc3cc(OC4CCOCC4)c([N+](=O)[O-])cc3Cl)ccc2N1	CDK4	cell-free assay	competition with immobilised ligand	1 µM	81
N[C@H]1CCN(c2nccc(-c3cnn4ncccc34)n2)C1	CDK4	binding	–	1 µM	75
O=C(c1ccc(Nc2ncc(Cl)c(-c3cc4ccccc4s3)n2)cc1)N1CCC(N2CCCC2)CC1	CDK4	binding	competition with immobilised ligand	1 µM	21
c1cncc(-c2cccc(Nc3nccc(NC4CCCCC4)n3)c2)c1	CDK4 with cyclin D1	binding	competition with immobilised ligand	10 µM	100
O=C(NCCCN1CCOCC1)c1ccc(Nc2nccc(-c3cc4ccccc4s3)n2)cc1	CDK4 with cyclin D3	binding	competition with immobilised ligand	1 µM	72
Nc1ncc2c(n1)-c1c([nH]c3ccc(C#CC4CC4)cc13)CCCC2	CDK4 with cyclin D1	binding	competition with immobilised ligand	1 µM	93
CC(=O)c1c(NS(C)(=O)=O)c2cc(-c3ccc(Cl)cc3)c(-c3ccc(Cl)cc3Cl)nc2n(C)c1=O	CDK4 with cyclin D1	cell-free assay	competition with immobilised ligand	1 µM	100
CCN1CCN(Cc2ccc(C(=O)Nc3ccc(C)c(Oc4ccc5c(c4)CC(=O)N5)c3)cc2C(F)(F)F)CC1	CDK4 with cyclin D1	binding	competition with immobilised ligand	1 µM	79
O=C(c1ccc(Nc2nccc(-c3cc4ccccc4s3)n2)cc1)N1CCC(N2CCCC2)CC1	CDK4 with cyclin D3	binding	competition with immobilised ligand	1 µM	18
c1cnn2ncc(-c3ccnc(N4CCC45COC5)n3)c2c1	CDK4	binding	–	1 µM	78
CC(C)(O)c1cncc(-c2nc3ccc(F)cc3n2C2CC2)c1	CDK4 with cyclin D1	cell-free assay	competition with immobilised ligand	1 µM	100
Cc1cnc(Nc2ccc(C(=O)N3CCC(N4CCCC4)CC3)cc2)nc1-c1cc2ccccc2s1	CDK4	binding	competition with immobilised ligand	1 µM	40
CN(C)c1ncc(F)c(-c2cnn3ncccc23)n1	CDK4 with cyclin D3	binding	–	1 µM	91
COc1cnc(Nc2cccc(S(N)(=O)=O)c2)nc1N1CCN(c2ccccc2)C(=O)C1	CDK4	binding	competition with immobilised ligand	1 µM	99
CCCOc1ccc([C@@H]2[C@@H](C(=O)O)[C@H](c3ccc4c(c3)OCO4)CN2CC(=O)Nc2c(CC)cccc2CC)cc1	CDK4	cell-free assay	competition with immobilised ligand	1 µM	84
O=C(Nc1c[nH]nc1C(=O)NC1CCNCC1)c1cc(F)cc(F)c1	CDK4 with cyclin D3	binding	competition with immobilised ligand	1 µM	98

SMILES	target	observed	technique	tested at	remaining binding [%]
COc1ncc2cc3ccccc3nc2c1C#N	CDK4 with cyclin D1	cell-free assay	competition with immobilised ligand	5 µM	82
CNCc1ccccc1-c1csc([C@H](C)Nc2nc(C)nc3cc(OC)c(OC)cc23)c1	CDK4 with cyclin D3	cell-free assay	competition with immobilised ligand	1 µM	96
CN(c1nccc(-c2cnn3ncccc23)n1)C1CC1	CDK4 with cyclin D3	binding	–	1 µM	100
C=CC(=O)N1CCC(C(=O)NCC(=O)N2CCN(c3nc(-c4cnc(N)nc4C(F)F)nc(N4CCOCC4)n3)CC2)CC1	CDK4 with cyclin D3	binding	competition with immobilised ligand	1 µM	100
O=C(NCCCN1CCOCC1)c1ccc(Nc2ncc(Cl)c(-c3ccc(Cl)s3)n2)cc1	CDK4	binding	competition with immobilised ligand	1 µM	50
COc1cc(-c2cn(C3CCc4ccccc4N(CC(F)(F)F)C3=O)nn2)ccc1-n1ccc(C)n1 (stereo not drawn)	CDK4	cell-free assay	competition with immobilised ligand	1 µM	53
FC(F)(F)Oc1cccc(-c2cnc3ccc(-c4ccncc4)nn23)c1	CDK4 with cyclin D3	cell-free assay	competition with immobilised ligand	5 µM	57
CNC(=O)[C@@H]1CC[C@@H](n2c(-c3ccc4cnccc4c3)nc3ccc(C(=O)NCc4cccc(C(N)=O)c4)cc32)C1	CDK4 with cyclin D3	binding	competition with immobilised ligand	1 µM	100
CS(=O)(=O)NCC[C@H](NC(=O)c1cncc2c1cnn2-c1ccc(F)cc1)c1ccnc(S(C)(=O)=O)c1	CDK4 with cyclin D1	cell-free assay	competition with immobilised ligand	1 µM	100
CN(CCCC(F)(F)F)c1nccc(-c2cnn3ncccc23)n1	CDK4 with cyclin D1	binding	–	1 µM	61
COc1cnc(Nc2cccc(S(N)(=O)=O)c2)nc1N1CCN(c2ccccc2)CC1	CDK4	binding	competition with immobilised ligand	1 µM	76
C[C@@H](c1ccc(-n2cnc3c(N)ncnc32)cc1)N1CCc2nn(C)c(Cc3ccccc3)c2C1=O	CDK4	binding	competition with immobilised ligand	0.1 µM	85
C[C@@H]1CCN(c2nccc(-c3cnn4ncccc34)n2)C1	CDK4 with cyclin D1	binding	–	1 µM	88
CN(C)CC#Cc1ccc(OCCCc2sc(N3CCc4cccc(C(=O)Nc5nc6ccccc6s5)c4C3)nc2C(=O)O)c(F)c1	CDK4	cell-free assay	competition with immobilised ligand	1 µM	100
O=C(c1ccc(Nc2ncc(Cl)c(-c3ccc(Cl)s3)n2)cc1)N1CCC(N2CCCC2)CC1	CDK4 with cyclin D1	binding	competition with immobilised ligand	1 µM	0.1
COc1ccnn2ncc(-c3ccnc(N(C)C)n3)c12	CDK4	binding	–	1 µM	95
